From PubChem
ADAM10 inh – inhibits human ADAM10; O14672; recombinant ADAM10, EDANS/DABCYL FRET peptide cleavage, 3 h; inhibition, % at 7 µM; 0.62% of 370,000 active;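 active = inhibition above a per-campaign cutoff equal to the mean of compounds falling between control-based bounds plus 3 SD, cut at about 20% in these data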;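 also: 0% = DMSO wells while the 100% control is not disclosed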
PLC-gamma1 inh – PLC-gamma1 (human) inhibition, primary screen. P19174. purified PLC-gamma1, fluorogenic substrate, fluorescence. inhibition, % at 12.2 µM. 0.84% of 370,000 active; in the data active = inhibition above about 9.5%
ADAM17 inh – inhibits human ADAM17 | P78536 | recombinant ADAM17, EDANS/DABCYL FRET peptide cleavage | inhibition, % at 6.95 µM | 0.83% of 370,000 active | AID 720648;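 active = inhibition above the mean of compounds lying between control limits plus 3 SD, set per campaign, cut at about 8.5% in these data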;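 also: 0% = DMSO-only wells as the low control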
Tb MetRS inh – blocks T. brucei methionyl-tRNA synthetase activity | purified T. brucei MetRS, ATP depletion, Kinase-Glo luminescence | inhibition, % at 11.9 µM | 0.4% of 360,000 active | AID 624268;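 active = inhibition above a per-plate cutoff of the control wells' mean inhibition plus 3 SD, cut at about 5.5% in these data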;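 also: 0% = DMSO wells median and 100% = median of wells with control inhibitor compound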
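Dosing: 11.9 µM single point; system: parasite MetRS enzyme; technique: luminescence of leftover ATP; times: 15 min enzyme-compound preincubation, 2 h reaction, 10 min detection, 25 °C; replicates: each compound tested once; read-out basis: percent inhibition relative to median high and low control wells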
PLCb3 inh – inhibitors of human phospholipase C beta3. Purified PLC-beta3, fluorogenic substrate, fluorescence. inhibition, % at 12.2 µM. 0.18% of 370,000 active. AID 720704; in the data active = inhibition above about 11%;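 also: 0% = median of compound wells on plate and 100% = full blocker control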
ADAM10 ctr – counter-screen for ADAM17 exosite inhibitors: inhibitors of human ADAM10. shares compounds with ADAM17 inh. recombinant ADAM10, EDANS/DABCYL FRET peptide cleavage, 3 h. inhibition, % at 6.95 µM. 47% of 2,900 active;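 active = mean inhibition over the triplicate runs exceeds the activity threshold set in the earlier primary screen, cut at about 20% in these data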;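 also: 0% = DMSO wells and 100% = marimastat wells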
ADAM17 confirm – human ADAM17 inhibition, confirmation | shares compounds with ADAM17 inh | recombinant ADAM17, EDANS/DABCYL QFRET peptide cleavage | inhibition, % at 6.95 µM | 65% of 2,900 active | AID 743257;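 active = mean inhibition across replicates above the hit cutoff set in the primary screen, cut at about 8.5% in these data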;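 also: 0% = DMSO wells and 100% = marimastat wells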
Numbers without * were called inactive; i = inactive; . = no result shown. This is a sample that favours compounds with a hit; in the whole collection about 2.3% have one here.

SMILES	ADAM10 inh	PLC-gamma1 inh	ADAM17 inh	Tb MetRS inh	PLCb3 inh	ADAM10 ctr	ADAM17 confirm
O=C(CN(C(=O)CCC(=O)Nc1ccccn1)c1ccccc1F)NCc1ccc2c(c1)OCO2	-4	3	-5	0	-8	.	.
CCc1ccc(N(CC(=O)Nc2nc3ccc(C)cc3s2)S(=O)(=O)c2c(C)noc2C)cc1	16	0	9.7*	0	0	46*	26*
COC(=O)[C@]12C[C@H](CC(=O)N3CCC(c4ccccc4)CC3)C(=O)N(Cc3ccco3)C1=C[C@H](COCc1ccccc1)O[C@@H]2C	4	2	3	.	-2	.	.
Clc1ccc(OCCOCCOc2cccc3cccnc23)c(Br)c1	13	-18	8.9*	1	-19	12	13*
CCN(CCNC(=O)Nc1ccc(Cl)cc1)c1ccccc1	16	7	9.8*	5	6	37*	19*
COc1cc(CN2CCCC(C(=O)c3ccc4c5c(cccc35)CC4)C2)cc(OC)c1O (stereo unspecified)	i	-189	-193	-1	-236	.	.
CC(NC(=O)c1ccco1)C(=O)N1CCN(c2ccccc2)CC1 (stereo unspecified)	-5	4	9.2*	0	3	-8	0
O=C(CSc1nnc(CNc2ccc(F)cc2)o1)N1CCN(C(=O)c2ccco2)CC1	-1	1	-2	0	-1	.	.
COC(=O)[C@H](CC(C)C)N(CCCc1cn(Cc2ccccc2)nn1)S(=O)(=O)c1ccccc1Br	19	5	13*	.	9	36*	15*
O=[N+]([O-])c1ccc(Nc2ccc(F)cc2)nc1	3	-4	10*	-1	-8	3	5
COc1cccc(C(=O)c2c(-c3ccccc3)ncc3cc(OC)c(OC)cc23)c1	11	-2	13*	0	-12	17	19*
CC(=O)c1ccc(N2C(=O)CC(N3CCN(S(=O)(=O)c4cc(C)ccc4C)CC3)C2=O)cc1 (stereo unspecified)	-3	-12	-1	0	-2	.	.
O=c1cc(COn2nnc3ccc(C(F)(F)F)cc32)nc2sccn12	16	7	11*	0	7	7	8.9*
NC(=O)CSc1nnc(-c2ccccn2)n1Cc1ccco1	1	0	-6	0	0	.	.
COC(=O)[C@]12C[C@H](CC(=O)NCCCCc3ccccc3)C(=O)N(Cc3ccco3)C1=C[C@H](C(C)(C)C)O[C@@H]2C	19	1	9.3*	.	-1	27*	15*
COc1ccc(-c2n[nH]c(C)c2-c2ccc(Cl)cc2)c(O)c1OC	10	2	11*	-1	-1	22*	8
COc1ccc(CCNC(=O)C(C)OC(=O)c2nsc(Cl)c2Cl)cc1OC (stereo unspecified)	5	-2	-5	0	-3	.	.
NS(=O)(=O)c1ccc(N/N=C/C=C/c2ccccc2[N+](=O)[O-])cc1	17	5	8.7*	1	-8	19	19*
O[C@H]1C[C@H](c2ccccc2)N(CC2CCCCC2)C[C@@H]1n1cc(C2CC2)nn1	18	5	9.0*	1	0	21*	13*
CC1Sc2ccc(S(=O)(=O)N3CCC(C(=O)NCC(C)c4ccccc4)CC3)cc2NC1=O (stereo unspecified)	10	6	16*	0	0	-6	1
c1ccc(-c2nc(NCc3ccco3)c3oc4ccccc4c3n2)cc1	4	-3	9.0*	0	-5	29*	19*
CCOc1ccc(Cl)cc1-c1cc(C(=O)Nc2ccc(F)cc2)[nH]n1	11	1	7	-1	0	.	.
C[C@H](CO)N1C[C@H](C)[C@@H](CN(C)S(=O)(=O)c2cccs2)Oc2ccc(NC(=O)CCC(F)(F)F)cc2C1=O	2	-3	-2	0	-3	.	.
COc1ccc(CN2CCC2(C)C(=O)NCCc2c[nH]c3ccccc23)c2ccccc12 (stereo unspecified)	3	0	2	0	1	.	.
CC(C)c1nc(CNC(=O)C2CCC(=O)N(CCc3ccc(Cl)cc3)C2)no1 (stereo unspecified)	-10	5	0	0	-8	.	.
